Data from ChEMBL document CHEMBL3091274, “SAR-based optimization of 2-(1H-pyrazol-1-yl)-thiazole derivatives as highly potent EP1 receptor antagonists” (Bioorg Med Chem Lett, 2013).
Values after ≈ are worked out from the molar mass of the structure shown.

Legend:
[1] = target: T1, Prostaglandin E2 receptor EP1 subtype (Homo sapiens, UniProt P34995); test: Antagonist activity human EP1 receptor assessed as inhibition of PGE2-induced effect by reporter gene assay
T1 sequence (P34995 whole entry): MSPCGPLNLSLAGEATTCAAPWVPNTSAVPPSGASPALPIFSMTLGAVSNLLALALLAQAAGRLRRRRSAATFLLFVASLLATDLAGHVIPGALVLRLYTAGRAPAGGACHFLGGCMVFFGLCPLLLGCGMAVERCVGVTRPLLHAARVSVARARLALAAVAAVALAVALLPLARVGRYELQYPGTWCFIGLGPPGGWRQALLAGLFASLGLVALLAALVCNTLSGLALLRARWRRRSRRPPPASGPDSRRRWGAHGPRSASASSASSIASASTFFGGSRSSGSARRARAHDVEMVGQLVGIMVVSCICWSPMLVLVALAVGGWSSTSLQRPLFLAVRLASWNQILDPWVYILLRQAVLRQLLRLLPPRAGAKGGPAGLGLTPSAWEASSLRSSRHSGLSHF
Outline: (§1)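 Human EP1 receptor-expressing recombinant cells stimulated with PGE2; antagonism read out by reporter-gene assay or by intracellular Ca2+ release; IC50 in nM.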

[2] = target: T2, Prostaglandin E2 receptor EP1 subtype (Homo sapiens) (UniProt P34995); test: Antagonist activity human EP1 receptor assessed as inhibition of PGE2-induced effect at 1 uM by reporter gene assay relative to control
T2 sequence (whole entry): T1 sequence (P34995 whole entry)

[3] = Solubility of the compound at pH 6.8; format: physicochemical; conditions: buffer
Outline: (§2)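 Solubility measured in aqueous buffer at pH 1.2 and pH 6.8; reported in […].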

[4] = Solubility of the compound in water; format: physicochemical
albumin = albumin (Homo sapiens, UniProt P02768); test: Binding affinity to albumin in plasma (unknown origin); format: ADME; conditions: read-out: PPB (converted)
[5] = Intrinsic clearance in rat liver microsomes; format: ADME; conditions: read-out: CLH
Outline: (§3)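 Rat or human hepatic microsomes; test compound at 0.5 µM; CLint calculated from elimination ratio between 0 and 20 min; expressed as ml/min/kg.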

[6] = Intrinsic clearance in human liver microsomes; format: ADME; conditions: read-out: CLH; outline: as §3
[7] = target: T1, Prostaglandin E2 receptor EP1 subtype; test: Antagonist activity human EP1 receptor assessed as inhibition of PGE2-induced intracellular Ca2+ release by cell-based assay; format: functional; outline: as §1
[8] = Oral bioavailability in rat at 10 mg/kg; format: ADME, organism-based; conditions: in vivo
Outline: (§4)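 Rats (n = 3) given single oral dose, 10 mg/kg; plasma Cmax, AUC and bioavailability derived from pharmacokinetic profile.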

[9] = Cmax in rat at 10 mg/kg, po; format: ADME, organism-based; design: dose 10 mg/kg, route oral; conditions: in vivo; outline: as §4
[10] = AUC (0 to infinity) in rat at 10 mg/kg, po; format: ADME, organism-based; design: time infinity, dose 10 mg/kg, route oral; conditions: plasma; outline: as §4
Thromboxane A2 receptor = target: T3, Thromboxane A2 receptor (Homo sapiens, UniProt P21731); test: Inhibition of TP receptor (unknown origin)
T3 sequence (P21731 whole entry): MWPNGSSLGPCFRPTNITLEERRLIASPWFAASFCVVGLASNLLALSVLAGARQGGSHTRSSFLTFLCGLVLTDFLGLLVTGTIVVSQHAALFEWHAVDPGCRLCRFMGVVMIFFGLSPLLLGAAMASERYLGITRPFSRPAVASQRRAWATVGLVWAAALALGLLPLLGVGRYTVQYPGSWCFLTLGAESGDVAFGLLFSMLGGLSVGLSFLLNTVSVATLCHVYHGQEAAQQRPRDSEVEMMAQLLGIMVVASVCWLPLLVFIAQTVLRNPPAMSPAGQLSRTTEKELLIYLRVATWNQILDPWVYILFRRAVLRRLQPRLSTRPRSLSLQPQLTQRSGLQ

Salmonella typhimurium = test: Genotoxicity in Salmonella typhimurium TA98 by Ames test; format: toxicity, organism-based; conditions: salmonella enterica subsp. enterica serovar typhimurium
Outline: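 Bacterial reverse mutation (Ames) test in amino acid-requiring Salmonella typhimurium TA98, detecting point mutations.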

Cytochrome P450 3A4 = Cytochrome P450 3A4 (Homo sapiens, UniProt P08684); test: Inhibition of human CYP3A4; format: ADME
Cytochrome P450 2D6 = Cytochrome P450 2D6 (Homo sapiens, UniProt P10635); test: Inhibition of human CYP2D6; format: ADME
Cytochrome P450 2C19 = Cytochrome P450 2C19 (Homo sapiens, UniProt P33261); test: Inhibition of human CYP2C19; format: ADME
Cytochrome P450 2C9 = Cytochrome P450 2C9 (Homo sapiens, UniProt P11712); test: Inhibition of human CYP2C9; format: ADME
Cytochrome P450 1A2 = target: T4, Cytochrome P450 1A2 (Homo sapiens, UniProt P05177); test: Inhibition of human CYP1A2; format: ADME
T4 sequence (P05177 whole entry): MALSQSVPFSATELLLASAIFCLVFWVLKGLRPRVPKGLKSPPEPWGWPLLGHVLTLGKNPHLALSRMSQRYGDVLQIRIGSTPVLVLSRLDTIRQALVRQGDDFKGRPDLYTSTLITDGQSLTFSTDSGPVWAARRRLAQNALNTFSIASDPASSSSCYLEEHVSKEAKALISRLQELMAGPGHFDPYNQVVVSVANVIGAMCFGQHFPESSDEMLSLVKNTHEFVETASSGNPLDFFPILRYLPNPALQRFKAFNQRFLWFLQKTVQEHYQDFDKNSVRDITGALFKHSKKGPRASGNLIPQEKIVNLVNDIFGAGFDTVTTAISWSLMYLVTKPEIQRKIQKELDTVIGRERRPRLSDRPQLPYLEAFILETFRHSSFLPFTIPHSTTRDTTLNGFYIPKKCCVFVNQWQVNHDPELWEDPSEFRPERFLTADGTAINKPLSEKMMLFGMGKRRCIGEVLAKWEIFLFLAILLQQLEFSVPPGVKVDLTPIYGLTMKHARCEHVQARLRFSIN

[11] = Apparent permeability in MDCK cells; format: ADME, cell-based, Canis lupus familiaris; conditions: dog
Outline: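 Epithelial permeability across Madin–Darby canine kidney cell monolayer, with atenolol as reference.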

[12] = Solubility of the compound at pH 1.2; format: physicochemical; conditions: buffer; outline: as §2
[13] = target: Prostaglandin E2 receptor EP4 subtype (Homo sapiens, UniProt P35408); test: Binding affinity to human EP4 receptor
[14] = target: T5, Prostaglandin E2 receptor EP3 subtype (Homo sapiens, UniProt P43115); test: Binding affinity to human EP3 receptor
T5 sequence (P43115 whole entry): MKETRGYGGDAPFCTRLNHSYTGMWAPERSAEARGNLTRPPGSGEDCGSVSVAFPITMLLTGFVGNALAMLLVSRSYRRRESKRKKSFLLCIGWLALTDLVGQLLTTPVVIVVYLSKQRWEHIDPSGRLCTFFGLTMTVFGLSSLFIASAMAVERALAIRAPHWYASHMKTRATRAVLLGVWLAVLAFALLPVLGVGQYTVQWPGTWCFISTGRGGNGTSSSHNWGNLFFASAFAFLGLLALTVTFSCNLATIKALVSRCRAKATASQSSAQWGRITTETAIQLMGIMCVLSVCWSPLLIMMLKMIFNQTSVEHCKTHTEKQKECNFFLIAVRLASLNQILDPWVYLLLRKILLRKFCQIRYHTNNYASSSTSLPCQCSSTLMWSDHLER

[15] = target: Prostaglandin E2 receptor EP2 subtype (Homo sapiens, UniProt P43116); test: Binding affinity to human EP2 receptor
[16] = target: T1, Prostaglandin E2 receptor EP1 subtype; test: Binding affinity to human EP1 receptor

Sequence of albumin (P02768 whole entry): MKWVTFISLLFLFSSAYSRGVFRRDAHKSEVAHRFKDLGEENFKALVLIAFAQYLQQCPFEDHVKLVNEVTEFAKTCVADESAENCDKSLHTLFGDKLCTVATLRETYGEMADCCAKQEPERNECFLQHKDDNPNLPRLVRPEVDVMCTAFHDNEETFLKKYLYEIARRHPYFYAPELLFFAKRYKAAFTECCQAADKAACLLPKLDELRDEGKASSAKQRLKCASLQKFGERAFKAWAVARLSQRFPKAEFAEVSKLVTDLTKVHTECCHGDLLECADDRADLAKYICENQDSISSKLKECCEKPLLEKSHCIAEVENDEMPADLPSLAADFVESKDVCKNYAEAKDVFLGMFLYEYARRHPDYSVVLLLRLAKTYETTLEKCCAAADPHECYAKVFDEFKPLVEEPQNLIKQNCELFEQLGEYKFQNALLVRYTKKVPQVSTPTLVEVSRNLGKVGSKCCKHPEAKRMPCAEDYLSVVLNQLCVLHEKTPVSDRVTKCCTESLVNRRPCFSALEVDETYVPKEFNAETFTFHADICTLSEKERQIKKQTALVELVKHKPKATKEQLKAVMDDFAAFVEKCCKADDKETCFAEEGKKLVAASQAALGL
Sequence of Cytochrome P450 3A4 (P08684 whole entry): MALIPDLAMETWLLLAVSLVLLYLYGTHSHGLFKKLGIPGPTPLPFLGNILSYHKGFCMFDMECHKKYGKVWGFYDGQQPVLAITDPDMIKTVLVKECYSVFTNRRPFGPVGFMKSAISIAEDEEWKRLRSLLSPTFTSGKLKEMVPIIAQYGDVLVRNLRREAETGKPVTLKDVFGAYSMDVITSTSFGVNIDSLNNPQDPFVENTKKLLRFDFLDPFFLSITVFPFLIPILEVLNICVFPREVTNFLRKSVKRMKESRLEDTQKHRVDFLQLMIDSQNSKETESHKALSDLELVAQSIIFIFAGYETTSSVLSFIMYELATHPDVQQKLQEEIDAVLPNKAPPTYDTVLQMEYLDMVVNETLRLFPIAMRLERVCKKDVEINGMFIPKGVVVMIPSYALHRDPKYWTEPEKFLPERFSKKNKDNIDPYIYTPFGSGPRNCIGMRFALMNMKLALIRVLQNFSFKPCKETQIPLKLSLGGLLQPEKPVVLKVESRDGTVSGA
Sequence of Cytochrome P450 2C19 (P33261 whole entry): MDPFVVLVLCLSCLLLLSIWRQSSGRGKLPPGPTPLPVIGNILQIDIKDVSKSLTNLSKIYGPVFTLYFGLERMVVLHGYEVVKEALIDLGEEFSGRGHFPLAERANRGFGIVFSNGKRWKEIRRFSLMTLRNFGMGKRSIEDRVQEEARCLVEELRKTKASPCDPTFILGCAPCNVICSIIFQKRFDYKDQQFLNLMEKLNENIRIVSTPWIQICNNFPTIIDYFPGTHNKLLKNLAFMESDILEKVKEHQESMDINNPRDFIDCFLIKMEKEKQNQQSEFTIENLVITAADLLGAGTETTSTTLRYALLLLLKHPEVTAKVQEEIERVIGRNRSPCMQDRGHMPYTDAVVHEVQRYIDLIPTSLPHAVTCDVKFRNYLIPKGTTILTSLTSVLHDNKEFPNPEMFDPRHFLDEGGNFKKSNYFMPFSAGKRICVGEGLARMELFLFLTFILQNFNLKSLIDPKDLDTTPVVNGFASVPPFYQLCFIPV
Sequence of Cytochrome P450 2D6 (P10635 whole entry): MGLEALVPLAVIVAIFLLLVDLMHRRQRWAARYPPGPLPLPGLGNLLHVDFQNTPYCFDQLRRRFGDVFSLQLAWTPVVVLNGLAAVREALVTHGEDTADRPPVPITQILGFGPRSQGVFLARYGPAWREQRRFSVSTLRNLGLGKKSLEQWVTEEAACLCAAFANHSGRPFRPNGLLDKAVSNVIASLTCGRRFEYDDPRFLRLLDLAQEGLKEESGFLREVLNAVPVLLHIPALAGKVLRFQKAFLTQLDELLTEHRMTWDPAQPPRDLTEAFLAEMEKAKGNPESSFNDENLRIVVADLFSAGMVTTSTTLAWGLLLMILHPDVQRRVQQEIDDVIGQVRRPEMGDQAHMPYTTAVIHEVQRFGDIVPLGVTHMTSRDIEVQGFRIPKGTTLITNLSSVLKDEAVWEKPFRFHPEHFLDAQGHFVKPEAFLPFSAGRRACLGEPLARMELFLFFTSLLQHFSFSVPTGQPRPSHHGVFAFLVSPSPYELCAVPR
Sequence of Prostaglandin E2 receptor EP2 subtype (P43116 whole entry): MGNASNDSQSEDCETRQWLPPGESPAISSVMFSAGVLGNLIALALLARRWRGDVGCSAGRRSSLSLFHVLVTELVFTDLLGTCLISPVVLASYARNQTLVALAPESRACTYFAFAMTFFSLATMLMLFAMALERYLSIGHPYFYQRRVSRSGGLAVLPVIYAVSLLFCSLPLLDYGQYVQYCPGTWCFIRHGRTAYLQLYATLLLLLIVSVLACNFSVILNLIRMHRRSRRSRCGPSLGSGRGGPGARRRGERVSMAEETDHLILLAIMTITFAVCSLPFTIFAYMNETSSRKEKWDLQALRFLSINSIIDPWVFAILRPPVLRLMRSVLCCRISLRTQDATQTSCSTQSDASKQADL
Sequence of Cytochrome P450 2C9 (P11712 whole entry): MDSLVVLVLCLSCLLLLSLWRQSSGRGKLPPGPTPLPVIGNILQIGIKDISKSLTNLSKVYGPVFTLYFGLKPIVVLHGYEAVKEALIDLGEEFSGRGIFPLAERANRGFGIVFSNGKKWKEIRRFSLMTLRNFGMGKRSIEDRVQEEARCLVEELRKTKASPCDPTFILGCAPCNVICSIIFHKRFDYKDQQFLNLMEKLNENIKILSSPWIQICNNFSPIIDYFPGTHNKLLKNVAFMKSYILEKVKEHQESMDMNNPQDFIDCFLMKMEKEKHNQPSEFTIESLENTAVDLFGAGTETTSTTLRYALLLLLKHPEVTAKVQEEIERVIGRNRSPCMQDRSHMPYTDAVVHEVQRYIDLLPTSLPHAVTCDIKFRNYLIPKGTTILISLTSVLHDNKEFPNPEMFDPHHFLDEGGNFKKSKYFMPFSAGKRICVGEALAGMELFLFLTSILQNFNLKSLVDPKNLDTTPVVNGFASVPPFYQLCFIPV
Sequence of Prostaglandin E2 receptor EP4 subtype (P35408 whole entry): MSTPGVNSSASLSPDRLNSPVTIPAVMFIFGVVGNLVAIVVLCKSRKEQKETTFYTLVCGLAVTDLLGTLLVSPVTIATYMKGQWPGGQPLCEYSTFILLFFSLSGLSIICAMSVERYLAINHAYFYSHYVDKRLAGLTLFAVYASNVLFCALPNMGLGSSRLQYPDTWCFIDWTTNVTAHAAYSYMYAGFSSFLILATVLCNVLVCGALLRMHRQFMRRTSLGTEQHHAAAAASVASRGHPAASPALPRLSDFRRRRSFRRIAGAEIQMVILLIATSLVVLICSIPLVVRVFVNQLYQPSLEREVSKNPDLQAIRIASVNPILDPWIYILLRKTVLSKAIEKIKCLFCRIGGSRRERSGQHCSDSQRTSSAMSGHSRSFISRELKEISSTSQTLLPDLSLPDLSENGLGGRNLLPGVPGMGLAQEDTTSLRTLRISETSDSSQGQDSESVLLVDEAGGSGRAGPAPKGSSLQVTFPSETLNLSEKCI

SMILES: Cc1c(-c2ccccc2)nn(-c2nc(/C=C/C(=O)O)cs2)c1-c1ccccc1
- IC50 [1]: 500 nM

SMILES: O=C(O)c1csc(-n2nc(-c3ccccc3)c(O)c2-c2ccccc2)n1
- IC50 [1]: 60 nM

SMILES: O=C(O)c1csc(-n2nc(-c3ccccc3)c(Cl)c2-c2ccccc2)n1
- IC50 [1]: 60 nM

SMILES: Cc1c(-c2ccccc2)nn(-c2nc(C(=O)O)cs2)c1-c1cncnc1
- inhibition [2]: 24%

SMILES: Cc1c(-c2ccccc2)nn(-c2nc(C(=O)O)co2)c1-c1ccccc1
- inhibition [2]: 33%

SMILES: CCc1c(-c2ccccc2)nn(-c2nc(C(=O)O)cs2)c1-c1ccccc1
- inhibition [2]: -4%

SMILES: O=C(O)c1csc(-n2nc(-c3ccccc3)c3c2-c2ccccc2C3)n1
- solubility [3]: 57 µg/mL (≈ 159 µM)
- solubility [4]: 4 µg/mL (≈ 11.1 µM)
- fraction unbound (albumin): 0.0032
- CLint scaled [5]: 927 mL/min/kg
- CLint scaled [6]: 425 mL/min/kg
- IC50 [7]: 40 nM
- IC50 [1]: 0.9 nM

SMILES: Nc1c(-c2ccccc2)nn(-c2nc(C(=O)O)cs2)c1-c1ccccc1
- bioavailability [8]: 26%
- Cmax [9]: 6.33 µM
- AUC(0-inf) [10]: 17.4 µM·h
- IC50 (Thromboxane A2 receptor): 200 nM
- Activity (Salmonella typhimurium): Non-toxic
- IC50 (Cytochrome P450 3A4): > 10000 nM
- IC50 (Cytochrome P450 2D6): > 10000 nM
- IC50 (Cytochrome P450 2C19): 6140 nM
- IC50 (Cytochrome P450 2C9): 5620 nM
- IC50 (Cytochrome P450 1A2): 7100 nM
- Papp [11]: 12.2 ×10⁻⁶ cm/s
- solubility [3]: 1010 µg/mL (≈ 2790 µM)
- solubility [12]: 867 µg/mL (≈ 2390 µM)
- solubility [4]: 865 µg/mL (≈ 2390 µM)
- fraction unbound (albumin): 0.01
- CLint scaled [5]: 29 mL/min/kg
- CLint scaled [6]: 19 mL/min/kg
- Ki [13]: > 2700 nM
- Ki [14]: > 5000 nM
- Ki [15]: > 8700 nM
- Ki [16]: 8 nM
- IC50 [7]: 60 nM
- IC50 [1]: 20 nM

SMILES: O=C(O)c1csc(-n2nc(-c3ccccc3)c(Br)c2-c2ccccc2)n1
- IC50 [1]: 20 nM

SMILES: Cc1c(-c2ccccc2)nn(-c2nc(C(=O)O)cs2)c1-c1cccc(F)c1
- IC50 [1]: 50 nM

SMILES: O=C(O)c1csc(-n2nc(-c3ccccc3)c3oc4ccccc4c32)n1
- IC50 [1]: 20 nM

SMILES: COc1c(-c2ccccc2)nn(-c2nc(C(=O)O)cs2)c1-c1ccccc1
- inhibition [2]: 18%

SMILES: Cc1c(-c2ccccc2)nn(-c2ccc(C(=O)O)o2)c1-c1ccccc1
- inhibition [2]: 24%

SMILES: Cc1c(-c2ccccc2)nn(-c2nc(C(=O)O)cs2)c1-c1ccc(F)cc1
- IC50 [1]: 100 nM

SMILES: Cc1c(-c2ccccc2)nn(-c2nc(C(=O)O)cs2)c1-c1cnn(C)c1
- inhibition [2]: 8%

SMILES: Cc1c(-c2ccccc2)nn(-c2ccc(C(=O)O)s2)c1-c1ccccc1
- IC50 [1]: 1000 nM

SMILES: Cc1sc(-n2nc(-c3ccccc3)c(C)c2-c2ccccc2)nc1C(=O)O
- IC50 [1]: 330 nM

SMILES: Cc1c(-c2ccccc2)nn(-c2nc(C(=O)O)cs2)c1-c1cccnc1
- inhibition [2]: 34%

SMILES: O=C(O)c1csc(-n2nc(-c3ccccc3)c(C(F)(F)F)c2-c2ccccc2)n1
- IC50 [1]: 150 nM

SMILES: O=C(O)c1csc(-n2nc(-c3ccccc3)c(I)c2-c2ccccc2)n1
- IC50 [1]: 130 nM

SMILES: Cc1c(-c2ccccc2)nn(-c2nc(C(=O)O)cs2)c1-c1ccccc1
- Activity (Salmonella typhimurium): Non-toxic
- IC50 (Cytochrome P450 3A4): > 10000 nM
- IC50 (Cytochrome P450 2D6): > 10000 nM
- IC50 (Cytochrome P450 2C19): 4710 nM
- IC50 (Cytochrome P450 2C9): > 10000 nM
- IC50 (Cytochrome P450 1A2): 7930 nM
- Papp [11]: 51.6 ×10⁻⁶ cm/s
- solubility [3]: 401 µg/mL (≈ 1110 µM)
- solubility [4]: 129 µg/mL (≈ 357 µM)
- fraction unbound (albumin): 0.0029
- CLint scaled [5]: 15 mL/min/kg
- CLint scaled [6]: 35 mL/min/kg
- Ki [15]: > 8700 nM

SMILES: Cc1c(-c2ccccc2)nn(-c2nc(C(=O)O)cs2)c1-c1cccs1
- IC50 [1]: 120 nM

SMILES: O=C(O)c1csc(-n2nc3c(c2-c2ccccc2)CCc2ccccc2-3)n1
- solubility [3]: 10 µg/mL (≈ 26.8 µM)
- solubility [4]: 20 µg/mL (≈ 53.6 µM)
- fraction unbound (albumin): 0.0012
- CLint scaled [5]: 236 mL/min/kg
- CLint scaled [6]: 149 mL/min/kg
- IC50 [7]: 20 nM
- IC50 [1]: 2 nM

SMILES: Cc1c(-c2ccccc2)nn(-c2nc(C(=O)O)cs2)c1-c1ccc(N)cc1
- inhibition [2]: 10%

SMILES: Cc1c(-c2ccccc2)nn(-c2nc(C(=O)O)cs2)c1-c1ccsc1
- IC50 [1]: 80 nM

SMILES: Cc1c(-c2ccccc2)nn(-c2cccc(C(=O)O)n2)c1-c1ccccc1
- inhibition [2]: 48%

SMILES: O=C(O)c1csc(-n2nc(-c3ccccc3)c3c2-c2ccccc2CC3)n1
- IC50 [1]: > 100 nM

SMILES: O=C(O)c1csc(-n2nc(-c3ccccc3)c(F)c2-c2ccccc2)n1
- IC50 [1]: 30 nM

SMILES: Cc1c(-c2ccccc2)nn(-c2cncc(C(=O)O)c2)c1-c1ccccc1
- inhibition [2]: 26%
